The text below walks through data of ChEMBL document CHEMBL5030567, “Macrocyclic Inhibitors of HGF-Activating Serine Proteases Overcome Resistance to Receptor Tyrosine Kinase Inhibitors and Block Lung Cancer Progression” (J Med Chem, 2021).

Each structure is given as a SMILES string. Activity calls are given as the source filed them. The rule behind the calls is not given here. Numbered stars: 1 amine (or outer) side, 2 acyl side, 3 side chain; on linkers, the order of the positions; unused ones are H or OH. Square brackets hold non-standard residues; d marks the D form. Peptide text beside a SMILES is read from it. X1 = N=C(N)NCCC[C@H](N[*:1])C(=O)c1nc2ccc(C(=O)[*:2])cc2s1

Data set [1] in a line: Toxicity in NSG mouse assessed as body weight loss at 20 to 100 mg/kg, ip administered for 7 days. The class given is organism-based. Particulars: in vivo, dose 20-100 mg/kg, time 7 day.
The nature of data set [2]: Acute toxicity in NSG mouse at 20 to 100 mg/kg, ip administered for 7 days. It counts as organism-based. Particulars: in vivo, dose 20-100 mg/kg, time 7 day.
In data set [3] the test system is NCI-H596. Put plainly: Antitumor activity against human NCI-H596 cells xenografted in hHGF knock in NSG mouse assessed as tumor growth inhibition at 50 mg/kg, ip administered daily for 25 days. Particulars: time 25.0 day. The class given is functional, organism-based. (In general: Xenograft models place foreign cells or tissue in a host animal.)
Data set [4] deals with Coagulation factor X (Homo sapiens, UniProt P00742). Put plainly: Inhibition of recombinant C-terminal 10His-tagged human coagulation factor 10a (Leu24 to Lys488 residues) expressed in baculovirus infected Sf9 insect cells using Bz-Ile-Glu-Gly-Arg-pNA as substrate preincubated for 30 mins followed by substrate addition by chromogenic assay.
Data set [5] in a line: Stability in human plasma assessed as half life. The class given is ADME, cell-free.
In data set [6] the target is Serine protease hepsin (Homo sapiens, UniProt P05981). Put plainly: Inhibition of recombinant human C-terminal 10-His tagged hepsin (Arg45 to Leu417) expressed in mouse myeloma cells mediated pro-HGF activation preincubated for 30 mins followed by pro-HGF addition and measured after 1 hr by immunoblotting analysis. In outline:
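Recombinant pro-HGF (10 ng) incubated one hour with matriptase (1 nM), hepsin (10 nM) or HGFA (5 nM), with or without inhibitor. Processing detected by immunoblot with a polyclonal antibody recognizing pro-HGF and the HGF alpha and beta chains; active HGF served as positive control.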
(Immunoblotting shows a protein as a band on a membrane.)

The subject of data set [7] is HCC827. The experiment in a line: Inhibition of pro-HGF stimulated wound healing in human HCC827 cells preincubated for 30 mins followed by pro-HGF stimulation and measured after 24 hrs by crystal violet staining based assay. It counts as functional, cell-based. The method, boiled down:
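HCC827 monolayers grown to confluence, serum-starved overnight, then scratched. Cells were pre-incubated 30 min with inhibitor (10 µM) and stimulated with HGF or pro-HGF for 24 h. Wells stained with crystal violet to score closure. n=3; one-way ANOVA versus pro-HGF alone.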

In data set [8] the test system is HCC827. The experiment in a line: Cytotoxicity against human HCC827 cells assessed as reduction in cell viability at 0.1 to 1 uM after 72 hrs by crystal violet staining based assay. Particulars: dose 0.1-1 µM.
The test system of data set [9] is HCC827. Put plainly: Cytotoxicity against human HCC827 cells assessed as reduction in cell viability at 0.1 to 1 uM after 72 hrs in presence of pro-HGF by crystal violet staining based assay. The following applies: dose 0.1-1 µM.

Take `CC(=O)N[C@@H](CO)C(=O)N[C@@H](CCCCN)C(=O)N[C@@H](CC(C)C)C(=O)N[C@@H](CCCNC(=N)N)C(=O)c1nc2ccc(C(=O)N[C@H](C(N)=O)C(C)C)cc2s1` (Ac-SKL[X1]V-NH2): the Activity entry in data set [1] and in data set [2] was “Non-Toxic” each time. In addition, the result in data set [3] and in [9] was Active. Also, the IC50 (commonly the midpoint of a concentration-inhibition curve) in data set [4] is 770 nM. In data set [5], the t1/2 is listed as 140 min. For the same compound, the inhibition result in data set [6] and in data set [7] was “Active” in each case. Further, in data set [8], the outcome was inactive.
